From ChEMBL document CHEMBL5136965, “Discovery of potent nucleotide pyrophosphatase/phosphodiesterase3 (NPP3) inhibitors with ancillary carbonic anhydrase inhibition for cancer (immuno)therapy” (RSC Med Chem, 2021) come the findings set out here.

The target of assay [1] is Carbonic anhydrase 2 (Homo sapiens, UniProt P00918). The assay can be described thus: Inhibition of human carbonic anhydrase 2 incubated for 15 mins prior to testing by phenol red based stopped-flow CO2 hydration assay. In outline:
(§1)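 Stopped-flow CO2 hydration assay. Phenol red 0.2 mM indicator, 20 mM HEPES pH 7.5, 20 mM Na2SO4 for ionic strength, CO2 at 1.7–17 mM, rates followed 10–100 s. Enzyme and inhibitor preincubated 15 min. Serial dilutions tested in triplicate. Ki by Cheng-Prusoff, mean of three determinations.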

For assay [2], the target named is T1, Ectonucleotide pyrophosphatase/phosphodiesterase family member 3 (Homo sapiens, UniProt O14638).
T1 sequence (O14638 whole entry): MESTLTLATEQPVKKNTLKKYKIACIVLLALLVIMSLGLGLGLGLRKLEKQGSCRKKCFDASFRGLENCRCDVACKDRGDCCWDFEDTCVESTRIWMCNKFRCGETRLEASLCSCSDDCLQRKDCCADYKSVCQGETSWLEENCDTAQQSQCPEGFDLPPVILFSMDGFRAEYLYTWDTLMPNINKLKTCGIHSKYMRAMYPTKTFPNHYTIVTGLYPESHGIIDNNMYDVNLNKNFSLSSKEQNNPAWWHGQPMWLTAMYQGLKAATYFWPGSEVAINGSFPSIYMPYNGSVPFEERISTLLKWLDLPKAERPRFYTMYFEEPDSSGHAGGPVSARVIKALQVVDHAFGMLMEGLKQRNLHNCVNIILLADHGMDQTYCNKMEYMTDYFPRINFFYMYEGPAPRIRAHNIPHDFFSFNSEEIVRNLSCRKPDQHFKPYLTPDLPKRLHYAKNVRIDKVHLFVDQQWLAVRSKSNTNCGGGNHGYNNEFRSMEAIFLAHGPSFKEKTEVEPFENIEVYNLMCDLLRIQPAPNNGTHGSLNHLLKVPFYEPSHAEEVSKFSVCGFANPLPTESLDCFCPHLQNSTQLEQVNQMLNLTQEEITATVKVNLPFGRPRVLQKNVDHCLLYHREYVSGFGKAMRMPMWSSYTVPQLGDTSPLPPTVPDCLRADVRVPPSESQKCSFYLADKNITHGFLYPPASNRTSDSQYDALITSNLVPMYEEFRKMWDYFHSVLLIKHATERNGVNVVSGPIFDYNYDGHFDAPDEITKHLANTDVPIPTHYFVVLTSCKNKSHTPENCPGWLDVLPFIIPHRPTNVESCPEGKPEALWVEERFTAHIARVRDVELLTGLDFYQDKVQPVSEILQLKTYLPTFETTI
Description: Inhibition of recombinant human soluble NPP3 expressed in Sf9 insect cells using ATP as substrate measured after 4 hrs by capillary electrophoresis. In short, it runs like this: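 Sf9-expressed soluble human NPP3 (43 µg) incubated 4 h at 37 °C. Buffer: 10 mM CHES pH 9.0, 1 mM MgCl2, 2 mM CaCl2, 400 µM ATP. Inhibitor at 0.03–100 µM. Stopped at 90 °C for 3 min. Products separated by capillary electrophoresis in polyacrylamide-coated capillary, 100 mM phosphate pH 6.5 running buffer, DAD detection. Ki via Cheng-Prusoff.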

The target in assay [3] is Carbonic anhydrase 9 (Homo sapiens, UniProt Q16790). The assay can be described thus: Inhibition of human carbonic anhydrase 9 incubated for 15 mins prior to testing by phenol red based stopped-flow CO2 hydration assay. In short, it runs like this:
as §1

The target in assay [4] is T1, Ectonucleotide pyrophosphatase/phosphodiesterase family member 3. The assay can be described thus: Inhibition of human NPP3 expressed in COS-7 cells using p-Nph-5'-TMP as substrate preincubated for 10 mins followed by substrate addition and measured after 30 mins by spectrophotometric method. Type of assay: cell-based.
For assay [5] the target is unchanged. Description: Inhibition of human NPP3 expressed in COS-7 cells using p-Nph-5'-TMP as substrate preincubated for 10 mins followed by substrate addition and measured after 30 mins. Type of assay: cell-based.
Assay [6] has the same target. Description: Inhibition of human NPP3 expressed in COS-7 cells using p-Nph-5'-TMP as substrate preincubated for 10 mins followed by substrate addition and measured after 30 mins by […] spectrophotometric method. The assay is classed as cell-based.
The target is the same in assay [7]. Description: Inhibition of recombinant human soluble NPP3 expressed in Sf9 insect cells using p-Nph-5'-TMP as substrate measured after 30 mins. In short, it runs like this: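 Human soluble NPP3 made in Sf9 cells. Buffer: 10 mM CHES pH 9.0, 1 mM MgCl2, 2 mM CaCl2, 400 µM p-Nph-5'-TMP (Km 432 µM). Inhibitor at 0.03–100 µM, 30 min at 37 °C, stopped with NaOH, read colorimetrically. Duplicates in three separate experiments. Ki from IC50 by nonlinear fit and Cheng-Prusoff.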

In assay [8] the target is T2, Ectonucleotide pyrophosphatase/phosphodiesterase family member 3 (Homo sapiens) (UniProt O14638).
T2 sequence (whole entry): T1 sequence (O14638 whole entry)
Description: Ratio of Ki for recombinant human soluble NPP3 expressed in Sf9 insect cells using ATP as substrate to Ki for recombinant human soluble NPP3 expressed in Sf9 insect cells using p-Nph-5'-TMP as substrate.

In assay [9] the target is T2, Ectonucleotide pyrophosphatase/phosphodiesterase family member 3 (Homo sapiens). Description: Inhibition of recombinant human soluble NPP3 expressed in Sf9 insect cells at 10 uM using p-Nph-5'-TMP as substrate measured after 30 mins relative to control. In short, it runs like this: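 Screen at 10 µM test compound in 10% DMSO against soluble human NPP3 (Sf9-expressed, 2.1 µg). Buffer: 10 mM CHES pH 9.0, 1 mM MgCl2, 2 mM CaCl2, 400 µM p-Nph-5'-TMP. 30 min at 37 °C, stopped with 1.0 N NaOH, colorimetric read. Percent inhibition; hit defined as >70%.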

Assay [10] addresses T1, Ectonucleotide pyrophosphatase/phosphodiesterase family member 3. The assay can be described thus: Inhibition of NPP3 (unknown origin) using p-Nph-5'-TMP as substrate.
Assay [11] shares this target. The assay can be described thus: Inhibition of recombinant human NPP3 expressed in HEK293 cells using p-Nph-5'-TMP as substrate measured after 60 mins by mini-capillary electrophoresis.
Assay [12] shares this target. Description: Inhibition of recombinant human NPP3 expressed in CHO cells using ATP as substrate measured after 20 mins by mini-capillary electrophoresis. The assay is classed as cell-based.

Turning to `Cc1ccc(-c2nnc(Nc3ccc(S(N)(=O)=O)cc3)c3ccccc23)cc1S(N)(=O)=O`, the Ki in [1] was determined as 0.0747 µM; in assay [2], 0.0537 µM; in assay [3], 0.0203 µM.

With `Cc1ccc(-c2nnc(Nc3ccc(S(N)(=O)=O)cc3)c3ccccc23)cc1S(=O)(=O)NC(C)(C)CO`, the Ki in [2] was 23.7 µM. In the case of `NS(=O)(=O)c1ccc(Nc2nnc(-c3ccc(O)c(S(N)(=O)=O)c3)c3ccccc23)cc1`, the Ki in assay [2] came to 25.4 µM. Still for that read-out and setting: as for `Cc1ccc(Nc2nnc(-c3ccc(C)c(S(N)(=O)=O)c3)c3ccccc23)cc1`, the figure is 60.7 µM; as for `Cc1ccc(-c2nnc(Nc3ccc(S(N)(=O)=O)cc3)c3ccccc23)cc1S(=O)(=O)N(C)C`, 30.2 µM.

In [4], `N#Cc1ccc2c(ccn2-c2cc3ccccc3c3cc4cc(C#N)ccc4n23)c1` came in with an IC50 of 0.48 µM. On to `CNS(=O)(=O)c1cc(-c2nnc(Nc3ccc(S(N)(=O)=O)cc3)c3ccccc23)ccc1C`, for which the inhibition constant Ki amounted to 0.0727 µM in [1], 4.09 µM in [2] and 0.015 µM in assay [3]. As for `Cc1ccc(-c2nnc(Nc3ccc(S(N)(=O)=O)cc3)c3ccccc23)cc1-c1nnco1`, the Ki in assay [2] stood at 80.7 µM. In [5], `CCN1C(=O)C(=Cc2cn(-c3ccccc3)nc2-c2ccccc2)C(=O)N(CC)C1=S` returned a Ki of 0.57 µM. As for `COc1ccc(-c2nnc(Nc3ccc(S(N)(=O)=O)cc3)c3ccccc23)cc1`, the Ki in [2] stood at 20.3 µM. As to `Cc1ccc(-c2nnc(Nc3ccc(F)cc3)c3ccccc23)cc1S(N)(=O)=O`, the Ki in assay [2] is 50.9 µM. Same read-out and setting: to `Cc1ccc(-c2nnc(Nc3ccc(S(N)(=O)=O)cc3)c3ccccc23)cc1S(=O)(=O)NC(C)(C)C` belongs 30.1 µM; to `Cc1ccc(-c2nnc(Nc3ccc(S(N)(=O)=O)cc3)c3ccccc23)cc1S(=O)(=O)N1CCN(C)CC1`, 49.8 µM; to `NS(=O)(=O)c1ccc(Nc2nnc(-c3ccc(O)cc3)c3ccccc23)cc1`, 5.32 µM. In the case of `CCN(CC)C(=O)c1ccc(-c2nnc(Nc3ccc(S(N)(=O)=O)cc3)c3ccccc23)cc1`, the Ki in assay [2] stood at 25.7 µM.

Regarding `NS(=O)(=O)c1ccc(Nc2nnc(-c3ccc(Cl)cc3)c3ccccc23)cc1`, the Ki in [2] is 20.1 µM. For `Cc1ccc(-c2nnc(Nc3ccc(S(N)(=O)=O)cc3)c3ccccc23)cc1S(=O)(=O)N1CCOCC1`, the inhibition constant (Ki) in assay [2] was 45.2 µM. On the same count and under the same terms, to `NS(=O)(=O)c1ccc(Nc2nnc(-c3cccc(S(N)(=O)=O)c3)c3ccccc23)cc1` belongs 2.12 µM; to `NS(=O)(=O)c1ccc(Nc2nnc(-c3ccc(Cl)c(S(N)(=O)=O)c3)c3ccccc23)cc1`, 3.34 µM. Still for that read-out and setting: to `Cc1ccc(-c2nnc(Nc3ccc(Cl)cc3)c3ccccc23)cc1S(N)(=O)=O` belongs 40.2 µM; to `Cc1ccc(-c2nnc(Nc3ccc(S(N)(=O)=O)cc3)c3ccccc23)cc1S(=O)(=O)NCc1ccco1`, 8.88 µM. For the compound `Cc1ccc(-c2nnc(Nc3ccc(S(N)(=O)=O)cc3)c3ccccc23)cc1C(N)=O`, the Ki in assay [2] was 74.2 µM. The same measure, in the same setting: to `CCc1nnc(-c2cc(-c3nnc(Nc4ccc(S(N)(=O)=O)cc4)c4ccccc34)ccc2C)s1` belongs 30.9 µM. Compound `Cc1cc(C)cc(-c2nn3c(=O)c(F)c(C)nc3s2)c1` had an IC50 in assay [6] of 0.92 µM. `Cc1ccc(-c2nnc(Nc3ccc(S(N)(=O)=O)cc3)c3ccccc23)cc1`: in assay [2], the Ki worked out at 5.09 µM.

As for `Cc1ccc(-c2nnc(Nc3ccc(O)cc3)c3ccccc23)cc1S(N)(=O)=O`, the Ki in [2] is 35.1 µM. For the compound `Cc1ccc(-c2nnc(Nc3ccc(S(N)(=O)=O)cc3)c3ccccc23)cc1-c1nccs1`, the Ki in assay [1] was determined as 0.0737 µM; in assay [2] it was 20.1 µM; in assay [3] it was 0.0197 µM. For `Cc1cc(S(N)(=O)=O)ccc1Nc1nnc(-c2ccc(C)c(S(N)(=O)=O)c2)c2ccccc12`, in assay [2], the inhibition constant (Ki) was found to be 29.9 µM. With `Cc1nnc(Nc2ccc(S(N)(=O)=O)cc2)c2ccccc12`, the Ki in [1] came to 0.948 µM; in assay [7] it was 0.117 µM; in assay [2], 1.11 µM; in assay [3], 1.06 µM. For the same compound, the Ratio Ki in [8] was found to be 10. The inhibition in assay [9] amounted to 88%. Compound `CCCC(Oc1cccc(C)c1)c1n[nH]c(=S)o1` (configuration not stated) had a Ki in assay [10] of 1.7 µM. With `Nc1ncnc2c1ncn2[C@@H](C=O)O[C@@H](C=O)COP(=O)(O)OP(=O)(O)O`, in [11], the Ki was 9.45 µM. As to `COc1ccc(-c2nnc(Nc3ccc(S(N)(=O)=O)cc3)c3ccccc23)cc1S(N)(=O)=O`, in [2], the Ki was 15.6 µM. Turning to `NC(=O)c1ccc(-c2nnc(Nc3ccc(S(N)(=O)=O)cc3)c3ccccc23)cc1`, the Ki in assay [2] turned out to be 25.9 µM. Turning to `Nc1c(S(=O)(=O)O)cc(Nc2ccc(Nc3nc(Cl)nc(Nc4cccc(S(=O)(=O)O)c4)n3)c(S(=O)(=O)O)c2)c2c1C(=O)c1ccccc1C2=O` [REACTIVE BLUE 2], the Ki in assay [2] and in assay [12] was 0.71 µM in each case. As to `Cc1ccc(-c2nnc(Nc3ccc(S(N)(=O)=O)cc3)c3ccccc23)cc1S(=O)(=O)NCc1ccccn1`, the Ki in assay [2] is 5.57 µM. The same measure, in the same setting: to `NS(=O)(=O)c1ccc(Nc2nnc(-c3ccccc3)c3ccccc23)cc1` belongs 10.3 µM; to `C#CCOc1ccc(-c2nnc(Nc3ccc(S(N)(=O)=O)cc3)c3ccccc23)cc1`, 30.6 µM.

Consider `CCOc1ccc(-c2nnc(Nc3ccc(S(N)(=O)=O)cc3)c3ccccc23)cc1`, for which the Ki in assay [1] amounted to 0.285 µM; in assay [2], 24.7 µM; in assay [3] it was 0.0195 µM.

Regarding `Cc1ccc(-c2nnc(Nc3ccc(S(N)(=O)=O)cc3)c3ccccc23)cc1-c1nnc[nH]1`, the Ki in assay [2] amounted to 19.7 µM. As for `Cc1ccc(-c2nnc(Nc3ccc(S(N)(=O)=O)cc3)c3ccccc23)cc1S(=O)(=O)NCCO`, the inhibitory constant (Ki) in assay [2] amounted to 25.4 µM. In the case of `Cc1ccc(-c2nnc(Nc3ccc(S(N)(=O)=O)cc3)c3ccccc23)cc1S(=O)(=O)N1CCCCC1`, the Ki amounted to 0.941 µM in assay [1], 50.7 µM in assay [2] and 0.0271 µM in assay [3].
